Measurements reported in ChEMBL document CHEMBL1137218, “Long hydrocarbon chain ether diols and ether diacids that favorably alter lipid disorders in vivo” (J Med Chem, 2004).

Columns and labels:
Assay type in all cases: functional; call rule not given here
Rattus norvegicus [1] = experiment: Percent change from pre-treatment in Non HDL-Cholesterol level at 97 mg/kg after 1 week.
How it was run: (§1)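 Female obese Zucker fatty rats Crl:(Zuc)-faBR, 10–12 weeks old (400–500 g), n=3–4, fed chow. Dosed by oral gavage once daily in 20% EtOH/80% PEG-200 for up to 14 days. Serum taken after a 6 h fast before dosing, at day 7 (orbital plexus) and at day 14 (cardiac puncture). TG by enzymatic kit on analyzer. HDL-C and non-HDL-C from Superose 6 gel-filtration profile area × total cholesterol. Results given as % change from pretreatment.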

Rattus norvegicus [2] = species on record: Rattus norvegicus; experiment: In vitro inhibitory concentration against lipid synthesis in primary rat hepatocyte culture
How it was run: (§2)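 Primary hepatocytes isolated from male Sprague-Dawley rats (Seglen method) and plated on collagen in DMEM with 20% FBS, 100 nM insulin, 25 mM glucose. Medium made serum-free after 4 h, cultured overnight to monolayers. Then 4 h incubation with 0.25 μCi [14C]-acetate/well (1 Ci/mol) and 0–300 μM compound. Lipids extracted into scintillant and counted. IC50 derived from lipid synthesis rates by nonlinear sigmoidal fit.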

Rattus norvegicus [3] = experiment: Percent change from pre-treatment in Triglycerides level at 97 mg/kg after 2 weeks.; how it was run: as §1
Rattus norvegicus [4] = experiment: Percent change from pre-treatment in Triglycerides level at 97 mg/kg after 1 week.; how it was run: as §1
Rattus norvegicus [5] = experiment: Percent change from pre-treatment in HDL-Cholesterol level at 97 mg/kg after 2 weeks.; how it was run: as §1
Rattus norvegicus [6] = experiment: Percent change from pre-treatment in Non HDL-Cholesterol level at 97 mg/kg after 2 weeks.; how it was run: as §1
Rattus norvegicus [7] = experiment: Percent change from pre-treatment triglycerides level at 100 mg/Kg after 2 weeks; how it was run: as §1
Rattus norvegicus [8] = experiment: Percent change from pre-treatment Non HDL-Cholesterol level at 100 mg/Kg after 1 week; how it was run: as §1
Rattus norvegicus [9] = experiment: Percent change from pre-treatment HDL-Cholesterol level at 100 mg/Kg after 2 weeks; how it was run: as §1
Rattus norvegicus [10] = experiment: Percent change from pre-treatment Non HDL-Cholesterol level at 100 mg/Kg after 2 weeks; how it was run: as §1
Rattus norvegicus [11] = experiment: Percent change from pre-treatment HDL-Cholesterol level at 100 mg/Kg after 1 week; how it was run: as §1
Rattus norvegicus [12] = experiment: Percent change from pre-treatment triglycerides level at 100 mg/Kg after 1 week; how it was run: as §1
Rattus norvegicus [13] = experiment: Percent change from pre-treatment in Triglycerides level at 30 mg/kg after 1 week.; how it was run: as §1
Rattus norvegicus [14] = experiment: Percent change from pre-treatment in Non HDL-Cholesterol level at 30 mg/kg after 1 week.; how it was run: as §1
Rattus norvegicus [15] = experiment: Percent change from pre-treatment in Non HDL-Cholesterol level at 30 mg/kg after 2 weeks.; how it was run: as §1
Rattus norvegicus [16] = experiment: Percent change from pre-treatment in HDL-Cholesterol level at 30 mg/kg after 1 week.; how it was run: as §1
Rattus norvegicus [17] = experiment: Percent change from pre-treatment in Triglycerides level at 30 mg/kg after 2 weeks.; how it was run: as §1
Rattus norvegicus [18] = experiment: Percent change from pre-treatment in Non HDL-Cholesterol level at 80 mg/kg after 2 weeks; how it was run: as §1
Rattus norvegicus [19] = experiment: Percent change from pre-treatment in Triglycerides level at 80 mg/kg after 2 weeks; how it was run: as §1
Rattus norvegicus [20] = experiment: Percent change from pre-treatment in HDL-Cholesterol level at 80 mg/kg after 1 week; how it was run: as §1
Rattus norvegicus [21] = experiment: Percent change from pre-treatment in Non HDL-Cholesterol level at 80 mg/kg after 1 week; how it was run: as §1
Rattus norvegicus [22] = experiment: Percent change from pre-treatment in Triglycerides level at 80 mg/kg after 1 week; how it was run: as §1
Rattus norvegicus [23] = experiment: Percent change from pre-treatment in HDL-Cholesterol level at 80 mg/kg after 2 weeks; how it was run: as §1
Rattus norvegicus [24] = experiment: Percent change from pre-treatment in HDL-Cholesterol level at 30 mg/kg after 2 weeks.; how it was run: as §1
Rattus norvegicus [25] = species on record: Rattus norvegicus; experiment: In Vitro inhibitory concentration against lipid synthesis in primary rat hepatocyte culture. na=Not active; inhibition of [14C]acetate incorporation into total lipids is less than 50% at 300 uM.; how it was run: as §2

Row | Structure (SMILES) | IC50 (Rattus norvegicus [2]) [µM] | Change (Rattus norvegicus [7]) [%] | Change (Rattus norvegicus [8]) [%] | Change (Rattus norvegicus [9]) [%] | Change (Rattus norvegicus [10]) [%] | Change (Rattus norvegicus [11]) [%] | Change (Rattus norvegicus [12]) [%] | also measured
1 | CC(C)(CO)CCCC1CCC(CCCC(C)(C)CO)O1 (centres undefined) | 9 | – | – | – | – | – | – | Change (Rattus norvegicus [1]): 11%; Change (Rattus norvegicus [3]): -13%; Change (Rattus norvegicus [4]): -49%; Change (Rattus norvegicus [5]): 140%; Change (Rattus norvegicus [6]): 31%
2 | CC(C)(CCCCOCCCCC(C)(C)CCC(=O)O)CCC(=O)O | 22 | -73 | -50 | 39 | -30 | 13 | -80 | –
3 | CC(C)(CO)CCCCCOCCCCC(C)(C)CO | 11 | – | – | – | – | – | – | Change (Rattus norvegicus [13]): -66%; Change (Rattus norvegicus [14]): -26%; Change (Rattus norvegicus [15]): 17%; Change (Rattus norvegicus [16]): 71%; Change (Rattus norvegicus [17]): -77%
4 | CC(C)(CO)Cc1cccc(Oc2cccc(CC(C)(C)CO)c2)c1 | 98 | -54 | -50 | 25 | -50 | 17 | -32 | –
5 | CC(C)(CO)CCCCCCCCCC(C)(C)CO | 4 | -82 | -67 | 137 | -75 | 189 | -83 | –
6 | CC(C)(CO)CCCCCCCCCCCC(C)(C)CO | 4 | -35 | -20 | -1 | 48 | -5 | -70 | –
7 | CC(C)(CCCCCCCCCCCC(C)(C)C(=O)O)C(=O)O | 7 | -87 | -66 | -6 | -60 | -14 | -89 | –
8 | CC(C)(CCOCCCOCCC(C)(C)C(=O)O)C(=O)O | – | – | – | – | – | – | – | Change (Rattus norvegicus [18]): 15%; Change (Rattus norvegicus [19]): 46%; Change (Rattus norvegicus [20]): -18%; Change (Rattus norvegicus [21]): -10%; Change (Rattus norvegicus [22]): 5%; Change (Rattus norvegicus [23]): -5%
9 | CC(C)(CO)CCCCOCCCC(C)(C)CO | 17 | – | – | – | – | – | – | Change (Rattus norvegicus [13]): 21%; Change (Rattus norvegicus [14]): 44%; Change (Rattus norvegicus [15]): 74%; Change (Rattus norvegicus [16]): 24%; Change (Rattus norvegicus [17]): 32%; Change (Rattus norvegicus [24]): 40%
10 | CC(C)(CO)CCCCOCCCCC(C)(CO)c1ccccc1 (centres undefined) | 5 | -45 | -55 | 52 | -13 | 26 | -61 | –
11 | CC(C)(CO)CCCCOCCCCC(C)(C)COC1CCCCO1 (centres undefined) | 11 | -63 | -28 | 152 | -14 | 130 | -69 | –
12 | CC(CO)(CCCCOCCCC(C)(CO)c1ccccc1)c1ccccc1 (centres undefined) | – | – | – | – | – | – | – | Change (Rattus norvegicus [13]): -1%; Change (Rattus norvegicus [14]): 16%; IC50 (Rattus norvegicus [25]): Not Active; Change (Rattus norvegicus [15]): 45%; Change (Rattus norvegicus [16]): -2%; Change (Rattus norvegicus [17]): 21%; Change (Rattus norvegicus [24]): -20%
13 | CC(C)(CO)CCCOCCOCCCC(C)(C)CO | – | 6 | 33 | 10 | 45 | 3 | -9 | IC50 (Rattus norvegicus [25]): Not Active
14 | CC(CO)(CCCOCCCC(C)(CO)c1ccccc1)c1ccccc1 (centres undefined) | 130 | -18 | -32 | 5 | -26 | 7 | -27 | –
15 | CC(C)(Cc1cccc(Oc2cccc(CC(C)(C)C(=O)O)c2)c1)C(=O)O | 53 | -27 | -59 | 16 | -21 | 20 | -46 | –
16 | CC(C)(CCCCOCCCCC(C)(C)COC1CCCCO1)COC1CCCCO1 (centres undefined) | 20 | 22 | 46 | 79 | 92 | 43 | -1 | –
17 | CC(C)(CO)CCCC1CCCC(CCCC(C)(C)CO)O1 (centres undefined) | 39 | -46 | -70 | – | -31 | 75 | -74 | –
18 | CC(C)(CCCOCCOCCCC(C)(C)C(=O)O)C(=O)O | 72 | -13 | -38 | -4 | -13 | -6 | -24 | –
19 | CC(C)(CO)CCCOCCCC(C)(C)CO | – | – | – | – | – | – | – | Change (Rattus norvegicus [13]): 21%; Change (Rattus norvegicus [14]): 7%; IC50 (Rattus norvegicus [25]): Not Active; Change (Rattus norvegicus [15]): 58%; Change (Rattus norvegicus [16]): -13%; Change (Rattus norvegicus [17]): 77%; Change (Rattus norvegicus [24]): -8%
